Active and inactive are the calls of the source. No cut-off for these calls is given here.
Experiments:
A549 = test: Cytotoxicity against human A549 cells incubated for 72 hrs by CyQuant NF cell proliferation assay; assay type: functional, cell-based; conditions: A549, 72 h
Method in brief: (§1)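 Cells seeded at 4,000 per well and treated 20 h later with serially diluted compounds for 72 h at 37 °C, 5% CO2. Medium containing penicillin 100 U/mL and streptomycin 100 μg/mL. Medium then replaced with CyQuant NF dye-binding solution for 60 min at 37 °C and fluorescence read on a plate reader. Triplicates in two independent trials. IC50 reported. In the second trial, sample concentration was set by colorimetry against a standard curve.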

[1] = molecular target: Beta-secretase 1 (Homo sapiens) (UniProt P56817); test: Inhibition of BACE1 (unknown origin) up to 30 uM
Sequence of Beta-secretase 1 (Homo sapiens) (P56817 whole entry): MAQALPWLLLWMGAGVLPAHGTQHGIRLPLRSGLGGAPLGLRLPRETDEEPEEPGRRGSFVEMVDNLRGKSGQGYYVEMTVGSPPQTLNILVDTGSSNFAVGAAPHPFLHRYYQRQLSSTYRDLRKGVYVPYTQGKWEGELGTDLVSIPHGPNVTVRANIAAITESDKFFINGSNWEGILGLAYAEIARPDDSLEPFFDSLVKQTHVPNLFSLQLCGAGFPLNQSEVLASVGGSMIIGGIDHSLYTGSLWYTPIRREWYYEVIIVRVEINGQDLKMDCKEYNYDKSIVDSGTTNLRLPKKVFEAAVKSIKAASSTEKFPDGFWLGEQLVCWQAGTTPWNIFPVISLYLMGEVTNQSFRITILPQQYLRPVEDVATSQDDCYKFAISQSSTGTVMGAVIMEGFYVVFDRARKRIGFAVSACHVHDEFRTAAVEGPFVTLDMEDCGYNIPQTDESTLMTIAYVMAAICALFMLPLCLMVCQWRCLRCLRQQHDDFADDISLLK

MDA-MB-231 = test: Cytotoxicity against human MDA-MB-231 cells incubated for 72 hrs by CyQuant NF cell proliferation assay; assay type: functional, cell-based; conditions: MDA-MB-231, 72 h; method in brief: as §1
DU-145 = test: Cytotoxicity against human DU145 cells incubated for 72 hrs by CyQuant NF cell proliferation assay; assay type: functional, cell-based; conditions: DU-145, 72 h; method in brief: as §1

SMILES | IC50 (A549) [nM] | inhibition [1] | IC50 (MDA-MB-231) [nM] | IC50 (DU-145) [nM]
COCC(OC)C(=O)OC(CCC(C)C(CC1OC(=O)CC(O)CCCC(=O)CC(C)c2coc(n2)-c2coc(n2)-c2coc(n2)/C=C/CC(OC)C1C)OC)C(C)C(OC(C)=O)C(C)/C=C/N(C)C=O (stereo unspecified) | 260 to 330 | inactive | 290 | 280 to 340
CO[C@H]1C/C=C/c2nc(co2)-c2nc(co2)-c2nc(co2)[C@@H](C)CC(=O)CCC[C@H](O)CC(=O)O[C@@H](C[C@H](OC)[C@@H](C)CCC(=O)[C@H](C)[C@H](OC(C)=O)[C@H](C)/C=C/N(C)C=O)[C@@H]1C | 280 to 290 | inactive | 230 to 250 | 250 to 260
COC(CC1OC(=O)CC(O)CCCC(=O)CC(C)c2coc(n2)-c2coc(n2)-c2coc(n2)/C=C/CC(OC)C1C)C(C)CCC(O)C(C)C(OC(C)=O)C(C)/C=C/N(C)C=O (stereo unspecified) | 600 to 680 |  | 580 to 760 | 760 to 850

Reference: ChEMBL document CHEMBL4033606, “Ulapualides C-E Isolated from a Hawaiian Hexabranchus sanguineus Egg Mass” (J Nat Prod, 2017)
